Data reported in publication PMC5393272 (Nature chemical biology, 2016).

What was measured:
H2444 cells [1] = test: MTT proliferation assay, H2444; type: cell-based; details: H2444 (FGFR amplified, not FGFR1-dependent), 10μM NGI-1, 5 d
Method in brief: (§1)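 NSCLC cells (2×10^3 per well, triplicate wells) were grown in 10% serum medium with 10 μM test compound or 1 μM tunicamycin; medium and inhibitor were renewed every 48 h. MTT was added 4 h before reading absorbance at 570 nm on days 0, 3 and 5. Mean ± s.d., n = 3; two-tailed t-tests.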

[2] = test system: N-linked glycosylation in D54-ERLucT cells; test: D54-ERLucT cell based luciferase assay for inhibition of N-linked glycosylation; details: intact D54 ER-LucT cells in culture; maximum activation using 20 μM NGI-1; n=4
H3225 [3] = test: Cell cycle distribution by flow cytometry, H3225; type: cell-based; details: H3225, NGI-1 24 h; control 55%; p<.05
Method in brief: (§2)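 Cells were treated with test compound (24 h stated for PC9 and A549). 1 × 10^6 cells were washed in ice-cold PBS, fixed overnight in ice-cold 70% ethanol at −20°C, then stained in Guava Cell Cycle Reagent for 30 min at room temperature. Analysis was on an LSRII cytometer, gating normal FSC/SSC and excluding doublets by FSC-A vs FSC-H. About 30,000 cells per run; mean of 3 independent assays; two-tailed t-tests.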

A549 cell line = test: MTT proliferation assay, A549; type: cell-based
Method in brief: as §1

[4] = test system: luciferase N-linked glycosylation in D54 ER-LucT cells; test: Western blot of luciferase N-linked glycosylation in NGI-1 treated cell cultures; type: cell-based; details: doses 25 times the estimated IC50; unlike tunicamycin
HCC-827 = test: Proliferation assay, HCC-827; type: cell-based; details: HCC-827 (EGFR KD mutation), NGI-1
FGFR1 = test: FGFR phosphorylation western blot in H1581 and H2444; type: cell-based; details: H1581 and H2444 NSCLC cell lines, NGI-1
Method in brief: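 H1581 and H2444 NSCLC cells were treated with test compound. Lysates were western blotted with anti-phospho-FGFR (Tyr653/654) at 1:3,000, and gel mobility was assessed.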

EGFR [5] = test: Western blot of EGFR N-linked glycosylation in lung adenocarcinoma cells; type: cell-based; details: 10μM NGI-1, 24h; residual glycosylation remains
STT3B = STT3B (Homo sapiens, UniProt Q8TCJ2); test: 35S metabolic labeling of SHBG glycosylation; type: cell-based
Method in brief: (§3)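 HeLa cells transfected with pSAP or SHBG vectors, given 10 μM test compound and metabolically labelled with 35S. Glycoforms were scored and reported as the average number of glycans per sample, with endoglycosidase H-treated controls. Runs were compared with siRNA knockdown of STT3A or STT3B against non-coding siRNA. Dose-response was run on pSAP and SHBG expressed in HEK293 cells.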

PC9 cells [6] = test: Cell cycle distribution by flow cytometry, PC9; type: cell-based; details: PC9, NGI-1 24 h; control 65%; p<.01
Method in brief: as §2

Integrin B1 (ITB1) = test: ITB1 glycosylation and localization; type: cell-based; details: 10μM NGI-1, 48 h; hypo-glycosylated ITB1 still at the cell surface
Method in brief: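 H3255 cells were treated with 10 μM test compound for 48 h. Surface biotinylation: on ice, cells were labelled with 0.5 mg/ml Sulfo-NHS-SS-biotin in PBS for 60 min at 4°C, quenched with 100 mM glycine, lysed, and pulled down on streptavidin-agarose overnight at 4°C. Bound (surface) and unbound (intracellular) fractions were blotted on 7.5% SDS-PAGE. Confocal imaging used anti-β1-integrin at 1:500.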

PC9 cells [7] = test: MTT proliferation assay, PC9; type: cell-based
Method in brief: as §1

p21 = p21 protein western blot, PC9; type: cell-based; details: PC9, NGI-1
H1581 cells = test: Cell cycle distribution by flow cytometry, H1581; type: cell-based; details: H1581, NGI-1; control 55%; p<.05
Method in brief: as §2

OST [8] = test: Cell free pSAP glycosylation with canine pancreas microsomes; type: biochemical; details: in vitro translation of pSAP mRNA, 60 min
GRP78/BiP = test: ER stress response, GRP78/BiP protein expression; type: cell-based; details: PC9 and A549 cell lines, NGI-1
STT3A = STT3A (Homo sapiens, UniProt P46977); test: 35S metabolic labeling of pSAP glycosylation; type: cell-based
STT3A, sequence (P46977 whole entry): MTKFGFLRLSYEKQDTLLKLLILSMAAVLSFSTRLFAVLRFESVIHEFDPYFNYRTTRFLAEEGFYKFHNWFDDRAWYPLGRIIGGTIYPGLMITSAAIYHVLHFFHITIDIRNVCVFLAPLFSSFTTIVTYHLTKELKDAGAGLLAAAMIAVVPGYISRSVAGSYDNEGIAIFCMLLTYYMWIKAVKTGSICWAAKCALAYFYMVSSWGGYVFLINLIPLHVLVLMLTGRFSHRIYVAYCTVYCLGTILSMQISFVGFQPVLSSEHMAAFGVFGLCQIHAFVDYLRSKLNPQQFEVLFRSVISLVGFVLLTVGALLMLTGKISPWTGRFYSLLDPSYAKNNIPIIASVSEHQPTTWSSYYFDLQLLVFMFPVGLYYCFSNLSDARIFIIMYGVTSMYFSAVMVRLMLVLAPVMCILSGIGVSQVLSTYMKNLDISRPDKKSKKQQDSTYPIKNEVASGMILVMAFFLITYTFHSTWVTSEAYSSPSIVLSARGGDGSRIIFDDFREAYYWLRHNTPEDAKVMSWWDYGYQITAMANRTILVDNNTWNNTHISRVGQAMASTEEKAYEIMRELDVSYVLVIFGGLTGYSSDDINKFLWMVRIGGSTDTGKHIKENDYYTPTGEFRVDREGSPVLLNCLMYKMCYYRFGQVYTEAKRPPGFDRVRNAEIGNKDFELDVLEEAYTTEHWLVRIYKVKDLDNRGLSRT
Method in brief: as §3

cyclin D1 = test: Cyclin D1 mRNA and protein, A549; type: cell-based, human; details: A549, NGI-1
Method in brief: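 Cyclin D1 mRNA: A549 and PC9 cells were treated with test compound, total RNA purified and reverse transcribed, and qPCR run with SYBR Green normalised to GAPDH. Cycling was 95°C 10 min, then 40 cycles of 95°C 30 s, 55°C 15 s, 72°C 30 s. Triplicate PCRs; n = 4; two-tailed t-tests. Protein was assessed by western blot, n = 3.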

A549 cells [9] = test: Apoptosis assessment, A549; type: cell-based
A549 cells [10] = test: Cell cycle distribution by flow cytometry, A549; type: cell-based; details: A549, NGI-1 24 h
Method in brief: as §2

KD mutant EGFR = test: EGFR phosphorylation western blot in PC9 cells; type: cell-based; details: 10μM NGI-1, 1 day
Method in brief: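 PC9 cells (with A549 for comparison) were treated with 10 μM test compound for 24 h. Lysates were western blotted for EGFR phospho-Y1173, and glycoform gel-mobility shifts were noted.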

HCC-827 cells = test: Cell cycle distribution by flow cytometry, HCC-827; type: cell-based; details: HCC-827, NGI-1 24 h; control 50%; p<.01
Method in brief: as §2

[11] = test system: LLO synthesis in CHO cells; test: FACE analysis of LLOs in wild type CHO cells; type: cell-based; details: for effect on LLO synthesis: FACE
Method in brief: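 Wild-type CHO cells were treated with test compound or tunicamycin. Lipid-linked oligosaccharides were analysed by fluorophore-assisted carbohydrate electrophoresis, with mature Glc3Man9 LLO as the size marker; n = 3.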

PC9 cells [12] = test: Apoptosis assessment, PC9; type: cell-based
A549 cells [13] = test: Senescence assessment, A549; type: cell-based; details: A549, NGI-1 for 5 days
Method in brief: (§4)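 PC9 and A549 cells, untreated or given 10 μM test compound, were fixed in 70% ethanol and stained with DAPI for 30 min. Flow cytometry used 532 nm and 405 nm lasers; autofluorescence emission at 575 nm was read after DAPI gating; n = 4.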

OST [14] = type: biochemical; details: NGI-1 5 μM; streptolysin-O permeabilized CHO cells; QYT or NYT peptide
Method in brief: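 CHO cells permeabilized with streptolysin-O, incubated with test compound and either control tripeptide Ac-Gln-Tyr-Thr-CONH2 or glycosylation acceptor Ac-Asn-Tyr-Thr-CONH2. Free glycans and cleaved N-linked glycans resolved by fluorophore-assisted carbohydrate electrophoresis; n=2 for each product.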

H2444 cells [15] = test: Cell cycle distribution by flow cytometry, H2444; type: cell-based; details: H2444, NGI-1
Method in brief: as §2

PC9 cells [16] = test: Senescence assessment; type: cell-based; details: PC9, NGI-1 for 5 days; emission 575 nm; p<.05
Method in brief: as §4

H1581 cell line = test: MTT proliferation assay, H1581; type: cell-based; details: H1581 (FGFR1-dependent), 10μM NGI-1, 5 d
Method in brief: as §1

EGFR [17] = test: EGFR localization by surface biotinylation and confocal microscopy; type: cell-based; details: H3255 cells, 10 μM NGI-1, 24 h; identical in HCC-827
H3225 [18] = test: Proliferation assay, H3225; type: cell-based; details: H3225 (EGFR KD mutation), NGI-1
[19] = HeLa cells, 10 μM, NGI-1 omitted during pulse labeling interval (20 minutes)

Cc1cnc(NC(=O)c2cc(S(=O)(=O)N(C)C)ccc2N2CCCC2)s1 [NGI-1]
effect on proliferation (H2444 cells [1]): NGI-1 insensitive | AC50 (equivalent to IC50), luciferase activity [2]: 1.1 µM | cells in G1 (H3225 [3]): 80% | effect on proliferation (A549 cell line; A549 (KRAS G12S), 10μM NGI-1, MTT over 5 days): continued to proliferate | extent of N-linked glycosylation inhibition [4]: did not completely abolish all N-linked glycosylation | effect on proliferation (HCC-827): sensitive | FGFR1 phosphorylation (Y653/654) (FGFR1): blocked FGFR1 phosphorylation | EGFR N-linked glycosylation (molecular weight on SDS-PAGE) (EGFR [5]): blocked EGFR N-linked glycosylation | reversibility of inhibition of site occupancy (STT3B specific sites) (STT3B; [19]): reversible | LLO transfer to STT3B dependent sites (SHBG) (STT3B; dose response, HEK293 cells): completely blocks | cells in G1 (PC9 cells [6]): 90% | ITB1 glycosylation (Integrin B1 (ITB1)): significantly reduced ITB1 glycosylation | reduction of cell proliferation (PC9 cells [7]; PC9, 10μM NGI-1, after 3 days, MTT, p <.001): more than 90% | protein levels of p21 (p21): increase within 24 h | cells in G1 (H1581 cells): 80% | inhibition of pSAP N-linked glycosylation (OST [8]): dose dependent inhibition | ER stress response (GRP78/BiP protein expression) (GRP78/BiP): induced a similar ER stress response in both cell lines | reversibility of inhibition of site occupancy (STT3A specific sites) (STT3A; [19]): reversible | glycosylation of STT3A dependent sites (pSAP) (STT3A; dose response, HEK293 cells): less potent and incompletely blocks | cyclin D1 mRNA and protein levels (cyclin D1): not significantly affected | induction of apoptosis (A549 cells [9]; A549, NGI-1 for 2 or 5 days): did not induce apoptosis | cell cycle distribution (A549 cells [10]): did not significantly change | phosphorylation of KD mutant EGFR (Y1173) (KD mutant EGFR): blocked phosphorylation | cells in G1 (HCC-827 cells): 75% | effect on LLO synthesis [11]: did not impair LLO synthesis | increase of Glc3Man9GlcNAc2 LLO ([11]; p <.01): 31% | induction of apoptosis (PC9 cells [12]; PC9, NGI-1 for 2 or 5 days): did not induce apoptosis | hallmarks of senescence (autofluorescence, lipofuscin aggregates, morphology) (A549 cells [13]): none of these changes were detected | production of OST products (free glycans and N-glycans) (OST [14]): substantially reduce the production of both OST products | G1 arrest (H2444 cells [15]): not in H2444 cells | increased autofluorescence by flow cytometry (PC9 cells [16]): 60.4% ± 7.5% | effect on proliferation (H1581 cell line): blocked proliferation | EGFR trafficking / cellular localization (EGFR [17]): blocks EGFR trafficking to the cell surface | effect on proliferation (H3225 [18]): sensitive

tunicamycin [reference compound]
effect on proliferation (A549 cell line; A549, 1μM tunicamycin, MTT over 5 days): immediately blocks proliferation | effect on proliferation (PC9 cells [7]; PC9, 1μM tunicamycin, MTT over 5 days): immediately blocks proliferation | induction of apoptosis (A549 cells [9]; A549, tunicamycin treatment): apoptosis was activated | effect on LLO synthesis [11]: blocked all LLO production | induction of apoptosis (PC9 cells [12]; PC9, tunicamycin treatment): apoptosis was activated
